Test [1] addresses T1, Serine/threonine-protein kinase BRSK2 (Homo sapiens) (UniProt Q8IWQ3).
T1 sequence (whole entry): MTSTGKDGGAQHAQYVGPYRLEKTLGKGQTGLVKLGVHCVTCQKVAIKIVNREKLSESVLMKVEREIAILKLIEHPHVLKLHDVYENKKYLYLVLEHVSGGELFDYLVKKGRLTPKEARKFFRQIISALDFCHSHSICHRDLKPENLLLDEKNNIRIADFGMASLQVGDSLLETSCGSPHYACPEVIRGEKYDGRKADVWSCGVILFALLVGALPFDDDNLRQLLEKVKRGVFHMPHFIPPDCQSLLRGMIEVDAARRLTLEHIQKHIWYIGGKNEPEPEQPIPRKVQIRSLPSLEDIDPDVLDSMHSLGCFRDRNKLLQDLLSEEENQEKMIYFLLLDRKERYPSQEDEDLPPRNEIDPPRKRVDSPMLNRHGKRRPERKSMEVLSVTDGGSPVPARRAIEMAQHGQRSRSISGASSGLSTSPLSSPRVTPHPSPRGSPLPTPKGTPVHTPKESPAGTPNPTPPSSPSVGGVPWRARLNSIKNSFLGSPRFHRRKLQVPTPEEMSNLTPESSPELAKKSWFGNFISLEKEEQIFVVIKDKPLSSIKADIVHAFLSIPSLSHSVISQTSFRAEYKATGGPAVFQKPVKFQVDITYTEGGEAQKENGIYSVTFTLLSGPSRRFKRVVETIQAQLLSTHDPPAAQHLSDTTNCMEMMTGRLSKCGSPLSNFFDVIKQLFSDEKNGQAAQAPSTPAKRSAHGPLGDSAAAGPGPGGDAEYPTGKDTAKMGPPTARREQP
Put plainly: Inhibition of BRSK2 at 1 uM. An outline of the steps: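 Ambit KINOMEscan screen at a single concentration across a 250–400 kinase panel, recorded as percent inhibition. Selectivity was expressed as S(90), the fraction of kinases inhibited >90%.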

Test [2] deals with T2, Receptor-type tyrosine-protein kinase FLT3 (Homo sapiens), P36888 [D835H].
T2 sequence (whole entry): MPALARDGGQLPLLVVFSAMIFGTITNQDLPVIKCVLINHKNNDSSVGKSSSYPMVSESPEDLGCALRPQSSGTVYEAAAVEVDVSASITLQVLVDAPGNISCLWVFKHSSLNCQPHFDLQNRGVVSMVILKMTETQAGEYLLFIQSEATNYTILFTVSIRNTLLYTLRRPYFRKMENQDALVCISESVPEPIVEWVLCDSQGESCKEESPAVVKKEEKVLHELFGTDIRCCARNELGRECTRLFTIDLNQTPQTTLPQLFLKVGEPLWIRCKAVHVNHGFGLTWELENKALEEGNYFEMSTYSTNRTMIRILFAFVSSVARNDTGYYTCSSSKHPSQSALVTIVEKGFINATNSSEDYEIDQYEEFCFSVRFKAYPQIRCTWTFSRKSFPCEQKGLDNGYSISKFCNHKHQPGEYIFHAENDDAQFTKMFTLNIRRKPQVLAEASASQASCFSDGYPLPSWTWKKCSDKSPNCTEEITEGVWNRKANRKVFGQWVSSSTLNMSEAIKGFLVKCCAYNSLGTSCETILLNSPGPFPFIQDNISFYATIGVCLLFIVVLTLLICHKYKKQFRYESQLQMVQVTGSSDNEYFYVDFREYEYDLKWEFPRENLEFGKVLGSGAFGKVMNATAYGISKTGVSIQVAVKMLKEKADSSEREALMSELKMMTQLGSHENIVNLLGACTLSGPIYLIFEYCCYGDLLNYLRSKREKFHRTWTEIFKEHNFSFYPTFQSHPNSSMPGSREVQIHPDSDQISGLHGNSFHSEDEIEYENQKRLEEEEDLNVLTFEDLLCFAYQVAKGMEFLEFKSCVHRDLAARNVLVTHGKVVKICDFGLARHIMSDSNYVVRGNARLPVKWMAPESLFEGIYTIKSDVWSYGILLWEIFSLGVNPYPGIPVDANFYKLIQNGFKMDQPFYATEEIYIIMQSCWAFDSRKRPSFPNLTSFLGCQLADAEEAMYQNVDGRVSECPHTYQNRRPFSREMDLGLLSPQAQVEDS
As to the kind of experiment: Inhibition of FLT3 D835H mutant at 1 uM. An outline of the steps: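 Single-concentration screen on the Ambit KINOMEscan platform, run against a panel of 250–400 kinases. Per-kinase inhibition was also summarized as S(90), the fraction of kinases inhibited by more than 90%.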

Test [3] concerns the target T3, Serine/threonine-protein kinase TAO1 (Homo sapiens) (UniProt Q7L7X3).
T3 sequence (whole entry): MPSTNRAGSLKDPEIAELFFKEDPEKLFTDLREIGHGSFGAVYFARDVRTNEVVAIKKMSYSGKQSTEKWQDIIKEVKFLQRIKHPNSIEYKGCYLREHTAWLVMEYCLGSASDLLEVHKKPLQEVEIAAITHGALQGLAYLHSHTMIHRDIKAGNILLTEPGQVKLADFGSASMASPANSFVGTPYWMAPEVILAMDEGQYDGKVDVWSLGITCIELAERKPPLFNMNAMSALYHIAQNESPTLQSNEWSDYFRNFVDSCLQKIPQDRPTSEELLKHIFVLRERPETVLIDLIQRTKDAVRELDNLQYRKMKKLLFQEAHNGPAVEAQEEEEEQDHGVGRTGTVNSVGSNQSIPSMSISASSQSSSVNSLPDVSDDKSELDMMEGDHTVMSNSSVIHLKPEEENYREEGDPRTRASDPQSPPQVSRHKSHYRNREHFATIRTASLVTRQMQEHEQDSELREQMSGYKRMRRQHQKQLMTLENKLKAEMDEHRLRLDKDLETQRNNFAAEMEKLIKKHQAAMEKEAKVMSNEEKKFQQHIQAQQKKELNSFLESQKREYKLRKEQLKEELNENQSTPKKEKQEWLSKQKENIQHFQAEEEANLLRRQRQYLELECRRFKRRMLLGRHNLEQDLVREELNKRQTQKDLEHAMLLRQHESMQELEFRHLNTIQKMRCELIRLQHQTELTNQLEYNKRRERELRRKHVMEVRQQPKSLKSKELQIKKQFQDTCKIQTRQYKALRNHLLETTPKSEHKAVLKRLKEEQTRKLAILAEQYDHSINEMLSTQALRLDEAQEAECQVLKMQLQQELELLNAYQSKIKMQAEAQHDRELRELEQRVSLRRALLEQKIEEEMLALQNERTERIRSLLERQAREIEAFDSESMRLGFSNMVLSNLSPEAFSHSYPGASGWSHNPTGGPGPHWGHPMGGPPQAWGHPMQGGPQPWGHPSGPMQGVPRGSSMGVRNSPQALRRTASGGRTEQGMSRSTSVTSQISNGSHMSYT
Put plainly: Inhibition of TAOK1 at 1 uM.

SMILES strings stand for the structures.

`FC(F)(F)c1ccc(Cl)cc1CN1CCNc2ncc(-c3ccnc(N4CCNCC4)c3)cc21`: the inhibition – broadly, the drop in the measured response relative to a control, in per cent – in test [1] was less than 50%; in test [2], 93%; in test [3] it was less than 50%.

`CN1CCN(c2ccc(-c3cnc4c(c3)N(Cc3cc(F)ccc3F)CCN4)cn2)CC1`: the figures for the inhibition in test [1], in test [2] and in test [3] were less than 50%, 72.5% and less than 50%, respectively.

Take `CN1CCN(c2ccc(-c3cnc4c(c3)N(Cc3cc(Cl)ccc3Cl)CCN4)cn2)CC1`: the values for the inhibition in test [1], in test [2] and in test [3] were less than 50%, 80% and less than 50%, respectively.

On to `O=C(O)c1ccc(-c2cnc3c(c2)N(Cc2cc(Cl)ccc2C(F)(F)F)CCN3)cc1`, for which the inhibition in test [1] and in test [2] was less than 50% each time.

As to `CN1CCN(c2ccc(-c3cnc4c(c3)N(Cc3cc(Cl)ccc3C(F)(F)F)CCN4)cn2)CC1`, the inhibition in test [1] was less than 50%; in test [2], 82%; in test [3] it was less than 50%.

Take `COC1CCN(C(=O)c2ccc(-c3cnc4c(c3)N(Cc3cc(Cl)ccc3C(F)(F)F)CCN4)cc2)CC1`: the inhibition in test [1] was less than 50%; in test [2], 77.2%.

Take `O=C(c1ccc(-c2cnc3c(c2)N(Cc2cc(Cl)ccc2C(F)(F)F)CCN3)cc1)N1CCC(N2CCCC2)CC1`: the inhibition came to 63.8% in test [1] and 90.1% in test [2].

As to `CN1CCN(c2ccc(-c3cnc4c(c3)N(Cc3c(F)ccc(F)c3Cl)CCN4)cn2)CC1`, the inhibition in test [1] was less than 50%; in test [2], 73%; in test [3] it was less than 50%.

As for `O=C(c1ccc(-c2cnc3c(c2)N(Cc2cc(Cl)ccc2C(F)(F)F)CCN3)cc1)N1CCCCC1`, the inhibition in test [1] and in test [2] was less than 50% each time.

For `CC(=O)N1CCN(c2cc(-c3cnc4c(c3)N(Cc3cc(Cl)ccc3C(F)(F)F)CCN4)ccn2)CC1`, the inhibition in test [1] was less than 50%; in test [2], 81%; in test [3], less than 50%.

Values taken from ChEMBL document CHEMBL1165965, “Synthesis and structure-activity relationships of 1,2,3,4-tetrahydropyrido[2,3-b]pyrazines as potent and selective inhibitors of the anaplastic lymphoma kinase” (Bioorg Med Chem, 2010).
